Seven molecules from ChEMBL document CHEMBL2396525, “Synthesis and anti-HCMV activity of 1-[ω-(phenoxy)alkyl]uracil derivatives and analogues thereof” (Bioorg Med Chem, 2013) can be followed below.

In general, CC50 refers to the concentration that lowers cell viability or growth by half. Lower therefore signals greater toxicity to the cells. A word on the EC50: it is the concentration giving half of the maximal effect.

Activity calls are given as the source filed them. No cut-off for these calls is given here.

In series [1] the test system is Human immunodeficiency virus 2. Kind of series: Antiviral activity against HIV2 ROD infected in human CEM cells assessed as inhibition of virus-induced giant cell formation after 4 to 5 days. It counts as functional, organism-based. The conditions noted are these: ISOLATE ROD, CCRF-CEM. An outline of the steps:
(§1)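 CEM cells at about 3 × 10^5 cells/mL were infected with 100 CCID50 of HIV per mL, with compound dilutions present. They were incubated 4–5 days at 37 °C in humidified CO2, and syncytia were scored microscopically. EC50 is the concentration that inhibits giant cell formation by 50%.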

Series [2] deals with Human immunodeficiency virus 1. Kind of series: Antiviral activity against HIV1 3B infected in human CEM cells assessed as inhibition of virus-induced giant cell formation after 4 to 5 days. It counts as functional, organism-based. The conditions noted are these: CCRF-CEM. An outline of the steps: as §1
Another series concerns Feline coronavirus. In words: Antiviral activity against Feline coronavirus. It counts as functional, organism-based.
The test system of the next series is Sindbis virus. In words: Antiviral activity against Sindbis virus. It counts as functional, organism-based. Put shortly:
(§2)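 Confluent HEL, Vero, HeLa or MDCK cell cultures were inoculated with 100 CCID50 of virus alongside varying compound concentrations. Cytopathicity was scored when it reached completion in untreated virus controls. EC50 is the concentration that reduces virus-induced cytopathogenicity by 50%.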

A further series concerns Punta Toro virus. In words: Antiviral activity against Punta Toro virus. It counts as functional, organism-based. An outline of the steps: as §2
The next series has as its system Influenza B virus. Kind of series: Antiviral activity against Influenza B virus. It counts as functional, organism-based. Put shortly: (§3)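 The assay was a cell-based cytopathicity inhibition test on confluent monolayers with serial compound dilutions. EC50 was the concentration that reduced virus-induced cytopathicity by 50%.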
Series [3] deals with Mammalian orthoreovirus 1. In words: Antiviral activity against Reovirus-1. It counts as functional, organism-based. Put shortly: as §2
Series [4] concerns Influenza A virus. Kind of series: Antiviral activity against Influenza virus A virus H3N2. It counts as functional, organism-based. Put shortly:
as §3

A further series relates to Human respirovirus 3. In words: Antiviral activity against Parainfluenza virus 3. It counts as functional, organism-based. An outline of the steps:
as §2

The test system of series [5] is Influenza A virus. In words: Antiviral activity against Influenza virus A virus H1N1. It counts as functional, organism-based. Put shortly: as §3
Another series deals with Coxsackievirus B4. Kind of series: Antiviral activity against Coxsackie B4 virus. It counts as functional, organism-based. An outline of the steps: as §2
The subject of series [6] is Vesicular stomatitis virus. Kind of series: Antiviral activity against Vesicular stomatitis virus. It counts as functional, organism-based.
For series [7], the system named is Respiratory syncytial virus. Kind of series: Antiviral activity against Respiratory syncytial virus Long. It counts as functional, organism-based. An outline of the steps:
as §2

The subject of a further series is Vaccinia virus. Kind of series: Antiviral activity against Vaccinia virus Lederle. The conditions noted are these: Orthopoxvirus vaccinia. It counts as functional, organism-based.
Series [8] deals with Human alphaherpesvirus 3. Kind of series: Antiviral activity against Varicella-zoster virus YS. It counts as functional, organism-based. Put shortly: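 VZV was assayed by plaque formation. Confluent cell cultures received 10 or 100 PFU with varying compound concentrations, and plaques were recorded once complete in untreated infected controls. EC50 is the concentration that reduces plaque formation by 50%.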

For series [9], the system named is Human alphaherpesvirus 3. In words: Antiviral activity against Varicella-zoster virus OKA. It counts as functional. The conditions noted are these: strain Oka vaccine. Put shortly:
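Confluent cell monolayers were infected with 10 or 100 PFU of VZV in the presence of serial compound dilutions. Plaque formation was recorded once untreated infected controls reached completion. EC50 was the concentration that reduced plaque formation by 50%.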

The subject of series [10] is Human alphaherpesvirus 2. Kind of series: Antiviral activity against Herpes simplex virus type 2 Lyons. It counts as functional, organism-based. Put shortly:
as §2

The subject of series [11] is Human alphaherpesvirus 2. Kind of series: Antiviral activity against Herpes simplex virus type 2 G. It counts as functional, organism-based. The conditions noted are these: strain G. An outline of the steps: as §2
Series [12] relates to Human alphaherpesvirus 1. Kind of series: Antiviral activity against thymidine kinase deficient acyclovir-resistant Herpes simplex virus type 1 KOS. It counts as functional, organism-based.
The test system of series [13] is Human alphaherpesvirus 1. In words: Antiviral activity against Herpes simplex virus type 1 KOS. It counts as functional, organism-based. An outline of the steps:
as §2

Another series deals with HEL. In words: Cytotoxicity against HEL. It counts as cell-based. The conditions noted are these: human.
Series [14] deals with Human betaherpesvirus 5. Kind of series: Antiviral actiivty against Human herpesvirus 5 Davis infected in HEL assessed as reduction of virus-induced plaque formation. It counts as functional, organism-based. The conditions noted are these: Human betaherpesvirus 5, Davis. An outline of the steps: (§4)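 HCMV strains AD-169 and Davis were tested on confluent human embryonic lung fibroblast monolayers infected with 100 PFU in the presence of serial compound concentrations. Plaques were counted once formation was complete in untreated infected controls. EC50 is the concentration that cuts plaque formation by 50%.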

The test system of series [15] is Human betaherpesvirus 5. In words: Antiviral actiivty against Human herpesvirus 5 AD169 infected in HEL assessed as reduction of virus-induced plaque formation. It counts as functional, organism-based. The conditions noted are these: Human betaherpesvirus 5, AD169. Put shortly:
as §4

Series [16] is described as follows: Cytotoxicity against HEL assessed as minimum cytotoxic concentration required to cause microscopically detectable alteration in cell morphology. The conditions noted are these: human, HEL cells. It counts as cell-based.

Turning to `CC(C)c1ccc(OCCCCCn2ccc(=O)[nH]c2=O)cc1`, the result (in series [1]; in series [2]; in the series with Feline coronavirus; in the series with Sindbis virus; with Punta Toro virus; with Influenza B virus) was inactive. Besides, the result (in series [3]; in the series with Influenza A virus [4]; in the series with Human respirovirus 3; with Influenza A virus [5]; with Coxsackievirus B4; in [6]) was inactive. For the same molecule, the result (in [7]; in the series on Vaccinia virus; in the series with Human alphaherpesvirus 3 [8]; with Human alphaherpesvirus 3 [9]; with Human alphaherpesvirus 2 [10]; with Human alphaherpesvirus 2 [11]) was inactive. Also, the result in the series on Human alphaherpesvirus 1 [12] and in the series on Human alphaherpesvirus 1 [13] was inactive. The CC50 in the series with HEL is over 100 µM. For the same molecule, the EC50 in the series with Human betaherpesvirus 5 [14] was found to be 15 µM; with Human betaherpesvirus 5 [15] it was 25 µM. Besides, in series [16], the MCC came to 100 µM.

For the molecule `CC(C)(C)c1ccc(OCCCCCn2ccc(=O)[nH]c2=O)cc1`, the result (in series [1]; in series [2]; in the series on Feline coronavirus; in the series on Sindbis virus; in the series on Punta Toro virus; in the series with Influenza B virus) was inactive. For the same molecule, the result (in series [3]; with Influenza A virus [4]; with Human respirovirus 3; in the series on Influenza A virus [5]; in the series on Coxsackievirus B4; in series [6]) was inactive. The outcome (in series [7]; with Vaccinia virus; in the series on Human alphaherpesvirus 3 [8]; in the series on Human alphaherpesvirus 3 [9]; in the series on Human alphaherpesvirus 2 [10]; in the series on Human alphaherpesvirus 2 [11]) was inactive. The result in the series with Human alphaherpesvirus 1 [12] and in the series with Human alphaherpesvirus 1 [13] was inactive. In the series on HEL, this molecule yielded a CC50 of 40 µM. Further, the EC50 with Human betaherpesvirus 5 [14] is 12 µM; in the series with Human betaherpesvirus 5 [15] it was 14 µM. Moreover, in series [16], the MCC turned out to be 100 µM.

With `O=c1ccn(CCCCCOc2ccc(Br)cc2)c(=O)[nH]1`, the outcome (in series [1]; in [2]; in the series with Feline coronavirus; in the series on Sindbis virus; with Punta Toro virus; with Influenza B virus) was inactive. Moreover, the result (in [3]; with Influenza A virus [4]; in the series with Human respirovirus 3; in the series with Influenza A virus [5]; in the series on Coxsackievirus B4; in [6]) was inactive. Besides, the result (in [7]; in the series on Vaccinia virus; in the series with Human alphaherpesvirus 3 [8]; in the series on Human alphaherpesvirus 3 [9]; in the series on Human alphaherpesvirus 2 [10]; in the series on Human alphaherpesvirus 2 [11]) was inactive. Further, the outcome in the series on Human alphaherpesvirus 1 [12] and in the series on Human alphaherpesvirus 1 [13] was inactive. This molecule also showed a half-maximal cytotoxic concentration (CC50) in the series with HEL of over 100 µM. Besides, the figures for the 50% effective concentration (EC50) in the series with Human betaherpesvirus 5 [14] and with Human betaherpesvirus 5 [15] were 12 µM and 9.4 µM, respectively. Also, the MCC in series [16] came to 100 µM.

For `Cc1ccccc1OCCCCCn1ccc(=O)[nH]c1=O`, the outcome (in series [1]; in [2]; in the series with Feline coronavirus; in the series on Sindbis virus; in the series with Punta Toro virus; in the series with Influenza B virus) was inactive. In addition, the result (in series [3]; with Influenza A virus [4]; with Human respirovirus 3; in the series with Influenza A virus [5]; in the series on Coxsackievirus B4; in series [6]) was inactive. For the same molecule, the result (in [7]; in the series with Vaccinia virus; in the series on Human alphaherpesvirus 3 [8]; in the series on Human alphaherpesvirus 3 [9]; in the series with Human alphaherpesvirus 2 [10]; with Human alphaherpesvirus 2 [11]) was inactive. Further, the outcome in the series on Human alphaherpesvirus 1 [12] and with Human alphaherpesvirus 1 [13] was inactive. In the series on HEL, the CC50 is over 100 µM. The concentration for a half-maximal effect (EC50) with Human betaherpesvirus 5 [14] and in the series on Human betaherpesvirus 5 [15] was over 100 µM each time. Also, the MCC in series [16] was over 100 µM.

As to `O=c1[nH]c(=O)n(CCCCCOc2ccc(Br)cc2)cc1Br`, the outcome (in [1]; in [2]; in the series on Feline coronavirus; with Sindbis virus; with Punta Toro virus; in the series with Influenza B virus) was inactive. In addition, the outcome (in series [3]; with Influenza A virus [4]; in the series on Human respirovirus 3; in the series on Influenza A virus [5]; with Coxsackievirus B4; in series [6]) was inactive. Moreover, the result (in series [7]; in the series on Vaccinia virus; with Human alphaherpesvirus 3 [8]; in the series with Human alphaherpesvirus 3 [9]; in the series with Human alphaherpesvirus 2 [10]; with Human alphaherpesvirus 2 [11]) was inactive. Besides, the outcome in the series with Human alphaherpesvirus 1 [12] and in the series with Human alphaherpesvirus 1 [13] was inactive. This molecule registered a half-maximal cytotoxic concentration (CC50) in the series on HEL of over 100 µM. The concentration giving a half-maximal response (EC50) in the series on Human betaherpesvirus 5 [14] came to 67 µM; in the series on Human betaherpesvirus 5 [15], 36 µM. Besides, in series [16], the MCC was over 100 µM.

With `CCCOC(=O)c1ccc(OCCCCCn2ccc(=O)[nH]c2=O)cc1`, the outcome (in series [1]; in [2]; with Feline coronavirus; with Sindbis virus; in the series with Punta Toro virus; in the series on Influenza B virus) was inactive. The outcome (in series [3]; in the series with Influenza A virus [4]; in the series on Human respirovirus 3; with Influenza A virus [5]; in the series with Coxsackievirus B4; in series [6]) was inactive. The result (in series [7]; in the series with Vaccinia virus; in the series on Human alphaherpesvirus 3 [8]; in the series with Human alphaherpesvirus 3 [9]; in the series on Human alphaherpesvirus 2 [10]; with Human alphaherpesvirus 2 [11]) was inactive. Further, the outcome in the series with Human alphaherpesvirus 1 [12] and in the series on Human alphaherpesvirus 1 [13] was inactive. Further, the CC50 with HEL was over 100 µM. In addition, the concentration for a half-maximal effect (EC50) with Human betaherpesvirus 5 [14] and in the series on Human betaherpesvirus 5 [15] was 45 µM in each case. In series [16], the MCC is at least 100 µM.

For the molecule `Cc1ccc(OCCCCCn2ccc(=O)[nH]c2=O)cc1`, the result (in series [1]; in [2]; in the series on Feline coronavirus; in the series with Sindbis virus; in the series with Punta Toro virus; with Influenza B virus) was inactive. Also, the result (in [3]; in the series on Influenza A virus [4]; in the series with Human respirovirus 3; in the series with Influenza A virus [5]; in the series on Coxsackievirus B4; in series [6]) was inactive. For the same molecule, the result (in [7]; in the series on Vaccinia virus; with Human alphaherpesvirus 3 [8]; with Human alphaherpesvirus 3 [9]; in the series on Human alphaherpesvirus 2 [10]; in the series with Human alphaherpesvirus 2 [11]) was inactive. The result in the series with Human alphaherpesvirus 1 [12] and in the series with Human alphaherpesvirus 1 [13] was inactive. For the same molecule, in the series on HEL, the CC50 is over 100 µM. Moreover, the 50% effective concentration (EC50) in the series on Human betaherpesvirus 5 [14] and in the series on Human betaherpesvirus 5 [15] was over 20 µM each time. Further, the MCC in series [16] worked out at 100 µM.
